Blank lines part the entries; values can stand above or below the molecule they belong to. Activity calls are given as the source filed them. The calls are words filed in the database; no cut-off is given here. Starred links: 1 amine or outer side, 2 acyl side, 3 side chain; linkers in the order of their positions; H or OH if unused. Positions of bridges follow the written chain, without caps; N, C: chain ends. Non-standard residues stand in square brackets, D forms with d. Residues, ends and D or L forms follow the SMILES beside them. *: point of attachment. Phe(3,5-F2) = N[C@@H](Cc1cc(F)cc(F)c1)C(=O)O; X1 = CN(CC(=O)O)c1nc(CC[*:1])cc(CC[*:2])n1; CH2COCH2 = O=C(C[*:1])C[*:2]; Cam = NC(=O)C*
Assays:
[1] = target: T1, ATP-dependent Clp protease proteolytic subunit (Staphylococcus aureus (strain NCTC 8325)) (UniProt Q2G036); experiment: Activation of Staphylococcus aureus ClpP assessed as beta-casein digestion using beta-casein/FITC casein as substrate at 200 uM incubated for 24 hrs; conditions: filed as activator
T1 sequence (whole entry): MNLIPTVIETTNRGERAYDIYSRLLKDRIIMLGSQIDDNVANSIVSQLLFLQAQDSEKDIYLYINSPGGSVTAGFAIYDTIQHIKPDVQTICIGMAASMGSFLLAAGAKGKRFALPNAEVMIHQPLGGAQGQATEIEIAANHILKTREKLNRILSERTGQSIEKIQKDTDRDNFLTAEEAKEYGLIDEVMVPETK
Procedure, shortened: (§1)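 Purified ClpP (1.0 µM, final) was incubated with bovine beta-casein (5.0 µM or 3 µM) and ligand at 37 °C, in 100 mM Tris-HCl pH 7.6 with 100 mM KCl or 100 mM HEPES pH 7 with 150 mM NaCl. Timed aliquots were quenched in SDS loading buffer at 90 °C for 5 min, run on SDS-PAGE, stained with Coomassie and quantified by densitometry. ≥3 independent experiments.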

[2] = target: T1, ATP-dependent Clp protease proteolytic subunit (Staphylococcus aureus (strain NCTC 8325)); experiment: Induction of tetra-decameric form of Staphylococcus aureus ClpP stabilization in Tris-HCl
Procedure, shortened: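 S. aureus ClpP (1 mg/mL) incubated overnight at 32 °C with or without ligands (200 µM, DMSO as blank) in destabilizing buffer (100 mM Tris-HCl pH 7.6, 100 mM KCl). Oligomeric state then analysed by gel filtration on a pre-equilibrated Superdex 200 Increase 10/300 column, tetradecamer versus heptamer.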

[3] = target: T1, ATP-dependent Clp protease proteolytic subunit (Staphylococcus aureus (strain NCTC 8325)); experiment: Activation of Staphylococcus aureus ClpP assessed as FtsZ digestion at 200 uM incubated for 24 hrs by densitometric analysis; conditions: filed as activator
Procedure, shortened: (§2)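 Strep-tagged S. aureus ClpP (1.0 µM, expressed in ClpP-deficient E. coli SG1146a) digesting S. aureus FtsZ (4.0 µM, final) with ligand at 37 °C, under the same conditions as the beta-casein assay. Timed aliquots were quenched with SDS loading buffer and heated, then resolved by SDS-PAGE, Coomassie-stained and quantified by densitometry. ≥3 independent experiments.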

[4] = target: ATP-dependent Clp protease proteolytic subunit (Escherichia coli (strain K12)) (UniProt P0A6G7); experiment: Activation of Escherichia coli ClpP assessed as increase in fluorescence intensity using beta-casein/FITC casein as substrate at 200 uM incubated for 24 hrs
Sequence of ATP-dependent Clp protease proteolytic subunit (Escherichia coli (strain K12)) (P0A6G7 whole entry): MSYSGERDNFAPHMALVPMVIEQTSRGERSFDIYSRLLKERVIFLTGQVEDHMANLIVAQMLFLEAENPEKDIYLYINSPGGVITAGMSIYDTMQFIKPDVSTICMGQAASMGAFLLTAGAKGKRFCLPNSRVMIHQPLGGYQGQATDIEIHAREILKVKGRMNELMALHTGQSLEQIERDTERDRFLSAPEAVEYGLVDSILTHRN
Procedure, shortened: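 E. coli ClpP (0.5 µM, His-tagged, expressed in E. coli C41(DE3)) with FITC-casein (1.8 µM) plus bovine beta-casein (4.8 µM), final concentrations. Ligands at 200 µM in 100 mM Tris-HCl pH 7.6, 100 mM KCl, 24 h at 37 °C. Fluorescence read at ex 483/em 530 nm, mean of DMSO wells subtracted. Run in parallel without ClpP to exclude false positives. Duplicates, ≥2 independent experiments, mean ± SD.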

[5] = target: ATP-dependent Clp protease proteolytic subunit (Escherichia coli (strain K12)) (UniProt P0A6G7); experiment: Activation of Escherichia coli ClpP assessed as beta-casein digestion using beta-casein/FITC casein as substrate at 200 uM incubated for 24 hrs by SDS-PAGE analysis; conditions: filed as activator; procedure, shortened: as §1
[6] = target: T1, ATP-dependent Clp protease proteolytic subunit (Staphylococcus aureus (strain NCTC 8325)); experiment: Activation of Staphylococcus aureus ClpP assessed as beta-casein digestion using beta-casein/FITC casein as substrate at 10 uM incubated for 24 hrs; conditions: filed as activator; procedure, shortened: as §1
[7] = target: T1, ATP-dependent Clp protease proteolytic subunit (Staphylococcus aureus (strain NCTC 8325)); experiment: Activation of Staphylococcus aureus ClpP assessed as FtsZ digestion at 10 uM incubated for 24 hrs by densitometric analysis; conditions: filed as activator; procedure, shortened: as §2
[8] = target: T2, ATP-dependent Clp protease proteolytic subunit (Staphylococcus aureus (strain NCTC 8325), UniProt Q2G036); experiment: Activation of Staphylococcus aureus ClpP assessed as beta-casein digestion using beta-casein/FITC casein as substrate incubated for 24 hrs
T2 sequence (Q2G036 whole entry): T1 sequence (whole entry)

SMILES: CCCC/C=C/C(=O)N[C@@H](Cc1cc(F)cc(F)c1)C(=O)OC
- Activity [1]: Active
- Activity [2]: Active
- Activity [3]: Active

SMILES: CC[C@H](C)[C@@H]1NC(=O)CNC(=O)[C@@H](NC(C)=O)CSCC(=O)CSC[C@@H](C(N)=O)NC(=O)CNC(=O)[C@@H](Cc2ccccc2)NC(=O)CNC1=O
- Activity [4]: inactive

SMILES: CC[C@H](C)[C@@H]1NC(=O)CNC(=O)[C@@H](NC(C)=O)CSCC(=O)CSC[C@@H](C(N)=O)NC(=O)CNC(=O)[C@H](Cc2ccccc2)NC(=O)CNC1=O
- Activity [5]: Active
- Activity [1]: Active
- Activity [3]: Active

SMILES: CC[C@H](C)[C@@H]1NC(=O)CNC(=O)[C@H](NC(C)=O)CSCC(=O)CSC[C@@H](C(N)=O)NC(=O)CNC(=O)[C@H](C)NC(=O)CNC1=O
- Activity [4]: inactive

SMILES: C[C@@H]1C[C@H]2C(=O)OC[C@H](NC(=O)[C@H](Cc3cc(F)cc(F)c3)NC(=O)CCC3CCCCC3)C(=O)N3CCC[C@H]3C(=O)N3CCCC[C@H]3C(=O)N[C@@H](C)C(=O)N2C1
- Activity [6]: Active
- Activity [2]: Active
- Activity [7]: Active

SMILES: CC[C@H](C)[C@H](NC(=O)CNC(=O)[C@H](CSCC(N)=O)NC(C)=O)C(=O)NCC(=O)N[C@@H](Cc1ccccc1)C(=O)NCC(=O)N[C@@H](C)C(=O)N[C@H](C(=O)N[C@@H](CSCC(N)=O)C(N)=O)[C@@H](C)O (Ac-C(Cam)GIGFGATC(Cam)-NH2)
- Activity [4]: inactive

SMILES: CC[C@H](C)[C@H](NC(=O)CNC(=O)[C@H](CSCC(N)=O)NC(C)=O)C(=O)NCC(=O)N[C@@H](Cc1cc(F)cc(F)c1)C(=O)NCC(=O)N[C@@H](CSCC(N)=O)C(N)=O (Ac-C(Cam)GIG[Phe(3,5-F2)]GC(Cam)-NH2)
- Activity [4]: inactive

SMILES: CC[C@H](C)[C@@H]1NC(=O)CNC(=O)[C@@H](NC(C)=O)CSCC(=O)CSC[C@@H](C(N)=O)NC(=O)CNC(=O)[C@H](Cc2cc(F)cc(F)c2)NC(=O)CNC1=O (Ac-CGIG[Phe(3,5-F2)]GC-NH2; linker 1-7 via CH2COCH2)
- Activity ([4]; filed as activator): Active
- Activity [5]: Active
- Activity [1]: Active
- EC50 [8]: 41 µM
- Activity [3]: Active

SMILES: CC[C@H](C)[C@@H]1NC(=O)CNC(=O)[C@@H](NC(C)=O)CSCCc2cc(nc(N(C)CC(=O)O)n2)CCSC[C@@H](C(N)=O)NC(=O)CNC(=O)[C@H](Cc2cc(F)cc(F)c2)NC(=O)CNC1=O (Ac-CGIG[Phe(3,5-F2)]GC-NH2; linker 1-7 via X1)
- Activity [4]: inactive

Continued, values first:

- Activity [4]: inactive
SMILES: CC[C@H](C)[C@H](NC(=O)CNC(=O)[C@H](CSCC(N)=O)NC(C)=O)C(=O)NCC(=O)N[C@@H](Cc1ccccc1)C(=O)NCC(=O)N[C@@H](C)C(=O)N[C@@H](CSCC(N)=O)C(N)=O (Ac-C(Cam)GIGFGAC(Cam)-NH2)

- Activity [4]: inactive
SMILES: CC[C@H](C)[C@H](NC(=O)CNC(=O)[C@H](CSCC(N)=O)NC(C)=O)C(=O)NCC(=O)N[C@@H](Cc1ccccc1)C(=O)NCC(=O)N[C@@H](CSCC(N)=O)C(N)=O (Ac-C(Cam)GIGFGC(Cam)-NH2)

- Activity [4]: inactive
SMILES: CC[C@H](C)[C@H](NC(=O)[C@H](CSCC(N)=O)NC(C)=O)C(=O)NCC(=O)N[C@@H](Cc1ccccc1)C(=O)NCC(=O)N[C@@H](C)C(=O)N[C@@H](CSCC(N)=O)C(N)=O (Ac-C(Cam)IGFGAC(Cam)-NH2)

- Activity [4]: inactive
SMILES: CC[C@H](C)[C@H](NC(=O)[C@H](CSCC(N)=O)NC(C)=O)C(=O)NCC(=O)N[C@@H](Cc1ccccc1)C(=O)NCC(=O)N[C@@H](C)C(=O)N[C@H](C(=O)N[C@@H](CSCC(N)=O)C(N)=O)[C@@H](C)O (Ac-C(Cam)IGFGATC(Cam)-NH2)

- Activity [4]: inactive
SMILES: CC[C@H](C)[C@H](NC(=O)[C@H](CSCC(N)=O)NC(C)=O)C(=O)NCC(=O)N[C@@H](Cc1ccccc1)C(=O)NCC(=O)N[C@@H](CSCC(N)=O)C(N)=O (Ac-C(Cam)IGFGC(Cam)-NH2)

Source: ChEMBL document CHEMBL5329149, “Identification of macrocyclic peptides which activate bacterial cylindrical proteases” (RSC Med Chem, 2023)
